The test system of experiment [1] is Rattus norvegicus. Briefly: Effective dose required for analgesic activity by trypsin-induced hyperalgesia assay at 20 mg/kg by oral administration in rats. Format: functional. The method, boiled down: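 Rat trypsin-induced hyperalgesia (mild analgesia) with oral dosing. ED50 reported in mg/kg po. Each compound tested two or three times; average variation approximately 5%.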

For experiment [2], the system named is Rattus norvegicus. Briefly: Percent inhibition for analgesic activity by trypsin-induced hyperalgesia assay at 20 mg/kg by oral administration in rats. Format: functional. The gist of the method: (§1)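 Rat trypsin-induced hyperalgesia (mild analgesia). Percent inhibition at a single oral dose of 20 mg/kg. Each compound tested two or three times; average variation approximately 5%.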

The species named for experiment [3] is Mus musculus. The experiment is described as follows: Ratio of rotarod to straub tail activity, which indicates the dose exhibiting muscle relaxant activity versus that producing sedation. The format is functional. The gist of the method:
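Ratio of rotorod ED50 (po) to Straub tail ED50 (po), both measured in mice with oral dosing. Indicates separation between the muscle-relaxant dose and the sedating dose.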
Background: In the rotarod test animals must keep their balance on a rotating rod.

The subject of experiment [4] is Mus musculus. Briefly: Effective dose required for muscle relaxation by oral administration in mouse using Straub-tail (ST) assay. Format: functional. The gist of the method: (§2)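 Mouse morphine-induced Straub tail assay, scoring inhibition of sacro-coccygeus dorsalis contraction. Dosed ip or po, generally at a minimum of three doses with N = 6 animals per dose group.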

For experiment [5], the system named is Mus musculus. Briefly: Effective dose required for muscle relaxation by intraperitoneal administration in mouse using Straub-tail (ST) assay. The format is functional. Conditions: ip. The gist of the method: as §2
Experiment [6] has as its system Mus musculus. The experiment is described as follows: Sedation caused by oral administration was estimated using rotarod (RR) assay. The format is functional. The method, boiled down: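 Mouse rotorod test for sedation, oral dosing, generally at a minimum of three doses with N = 6 animals per dose group.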
The subject of experiment [7] is Mus musculus. Briefly: (§3) Percent effect profile muscle relaxation at 100 mg/kg by intraperitoneal administration in mouse using Straub-tail (ST) assay. Format: functional. The following applies: ip. The method, boiled down: (§4)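 Mouse morphine-induced Straub tail assay, scoring inhibition of sacro-coccygeus dorsalis contraction. Single ip dose of 100 mg/kg; percent effect reported. Compounds above 50% inhibition were then tested orally.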

The subject of experiment [8] is Rattus norvegicus. Briefly: Effective dose required for muscle relaxation after oral administration in Lewis rats by pull-up test.
The subject of experiment [9] is Rattus norvegicus. Briefly: Antiinflammatory activity in edema by Carrageenan pleurisy assay by oral administration. Format: functional. The method, boiled down: (§5)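 Rat carrageenan pleurisy, 3 h. Compounds given orally, with separate read-outs for pleural cell counts and edema. ED50 reported in mg/kg po. Each compound tested two or three times; average variation approximately 10%.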

Experiment [10] relates to Rattus norvegicus. Briefly: Antiinflammatory activity in cells by Carrageenan pleurisy assay by oral administration. Format: functional. The gist of the method:
as §5

Experiment [11] deals with Rattus norvegicus. Briefly: Percent inhibition for analgesic activity by trypsin-induced hyperalgesia assay at 20 mg/kg by oral administration in rats. The format is functional. The method, boiled down:
as §1

Experiment [12] has as its system Rattus norvegicus. The experiment is described as follows: Effective dose required to produce analgesic activity in the trypsin hyperalgesia assay by oral administration.
In experiment [13] the test system is Rattus norvegicus. Briefly: Effective dose required for sedation in Wistar rats evaluated by loss of righting reflex by oral administration. Format: functional. The gist of the method:
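Sedation in Wistar rats scored as loss of righting reflex (ability to stay upright) after oral dosing. ED50 reported in mg/kg po.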

Experiment [14] deals with Mus musculus. The description is as §3. Format: functional. The following applies: ip. The method, boiled down:
as §4
The source holds these as a separate data set.

The test system of experiment [15] is Rattus norvegicus. Briefly: Effective dose required for muscle relaxation after oral administration in Wistar rats by pull-up test.
Experiment [16] can be described thus: Effective dose required to produce analgesic activity in the adjuvant arthritis hyperalgesia assay by oral administration. Format: functional.
The species named for experiment [17] is Mus musculus. Briefly: Effective dose required to produce analgesic activity was measured by mouse hot plate assay. The format is functional. (Hot-plate and tail-flick tests time the reaction to a heat stimulus.)
Experiment [18] in a line: Effective dose required to produce analgesic activity in the phalanges algesia assay by oral administration. Format: functional.
Experiment [19] addresses T1, Amine oxidase [flavin-containing] A (Homo sapiens, UniProt P21397).
T1 sequence (P21397 whole entry): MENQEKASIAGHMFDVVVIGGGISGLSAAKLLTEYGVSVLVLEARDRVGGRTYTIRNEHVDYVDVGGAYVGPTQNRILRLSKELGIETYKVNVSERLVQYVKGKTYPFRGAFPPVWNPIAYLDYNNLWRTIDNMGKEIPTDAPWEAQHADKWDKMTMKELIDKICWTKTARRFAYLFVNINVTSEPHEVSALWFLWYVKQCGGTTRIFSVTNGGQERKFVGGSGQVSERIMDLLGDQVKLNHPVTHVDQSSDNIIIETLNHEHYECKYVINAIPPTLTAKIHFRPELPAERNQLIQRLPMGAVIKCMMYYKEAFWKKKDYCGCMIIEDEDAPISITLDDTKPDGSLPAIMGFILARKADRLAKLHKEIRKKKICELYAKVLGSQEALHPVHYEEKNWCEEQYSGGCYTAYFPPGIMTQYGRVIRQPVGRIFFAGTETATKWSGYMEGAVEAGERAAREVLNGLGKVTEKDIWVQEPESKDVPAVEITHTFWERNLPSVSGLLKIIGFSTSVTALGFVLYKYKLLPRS
The experiment is described as follows: Inhibitory concentration against Monoamine oxidase A (MAO-A).

For experiment [20], the system named is Mus musculus. Briefly: Evaluated for sedation in mice by loss of righting reflex up to a dose of 200 mg/kg by oral administration; No loss of righting reflex. Format: functional, organism-based. More on the design: dose 200 mg/kg.
The target in experiment [21] is T2, Amine oxidase [flavin-containing] B (Homo sapiens, UniProt P27338).
T2 sequence (P27338 whole entry): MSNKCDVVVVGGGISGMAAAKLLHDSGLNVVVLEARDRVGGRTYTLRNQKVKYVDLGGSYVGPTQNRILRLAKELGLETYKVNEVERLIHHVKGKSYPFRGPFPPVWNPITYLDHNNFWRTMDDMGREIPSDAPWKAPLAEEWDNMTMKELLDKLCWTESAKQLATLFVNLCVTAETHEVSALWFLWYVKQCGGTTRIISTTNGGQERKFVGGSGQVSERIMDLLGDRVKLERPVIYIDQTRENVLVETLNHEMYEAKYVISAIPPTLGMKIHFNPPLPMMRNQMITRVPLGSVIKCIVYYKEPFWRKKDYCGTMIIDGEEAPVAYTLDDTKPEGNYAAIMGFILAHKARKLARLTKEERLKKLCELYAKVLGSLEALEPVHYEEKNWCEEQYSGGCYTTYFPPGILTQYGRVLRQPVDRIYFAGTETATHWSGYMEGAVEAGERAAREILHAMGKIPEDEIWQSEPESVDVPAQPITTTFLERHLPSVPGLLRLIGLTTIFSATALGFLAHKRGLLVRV
Briefly: Inhibitory concentration against Monoamine oxidase B (MAO-B).

The subject of experiment [22] is Rattus norvegicus. The experiment is described as follows: Percent inhibition for analgesic activity by trypsin-induced hyperalgesia assay at 20 mg/kg by oral administration in rats; ND is no data. Format: functional. The gist of the method: as §1

The values below come from ChEMBL document CHEMBL1144887, “Indanylidenes. 1. Design and synthesis of (E)-2-(4,6-difluoro-1-indanylidene)acetamide, a potent, centrally acting muscle relaxant with antiinflammatory and analgesic activity” (J Med Chem, 2003).

For `NC(=O)/C=C1\CCc2ccccc21`, the ED50 (usually the dose that gives a 50% effect, or the effect in half of the subjects) is 9 mg/kg with Rattus norvegicus [1], 108 mg/kg in the experiment with Mus musculus [4], 31 mg/kg in the experiment on Mus musculus [5] and 164 mg/kg with Mus musculus [6]. Further, in the experiment on Rattus norvegicus [2], the inhibition in vivo – broadly, the relative decrease from the control value, in per cent – at 20 mg/kg was found to be 88%. In the experiment filed under Mus musculus [3], the Ratio stood at 1.5.

For the compound `NC(=O)/C=C1\CCc2c(F)cc(F)cc21`, the values for the inhibition in vivo at 100 mg/kg with Mus musculus [7] and in the experiment with Mus musculus [14] were 67% and 100%, respectively. For the same compound, the ED50 in the experiment with Rattus norvegicus [1] was 4 mg/kg; in the experiment on Rattus norvegicus [8] it was 18 mg/kg; in the experiment on Rattus norvegicus [9] it was 15 mg/kg; in the experiment on Rattus norvegicus [10], 19 mg/kg; in the experiment on Rattus norvegicus [12], 22 mg/kg; in the experiment with Rattus norvegicus [13], 200 mg/kg. Moreover, the 50% effective dose (ED50) in the experiment on Mus musculus [4] was 69 mg/kg; in the experiment with Rattus norvegicus [15] it was 64 mg/kg; in experiment [16], 21 mg/kg; in the experiment listed under Mus musculus [17], 30 mg/kg; in experiment [18], 20 mg/kg; in the experiment on Mus musculus [6], 138 mg/kg. In the experiment on Mus musculus [20], the ED50 entry is “No loss of righting reflex”. The inhibition in vivo at 20 mg/kg with Rattus norvegicus [11] was 100%. In addition, the half-inhibitory concentration (IC50) (as a rule, the concentration that gives 50% inhibition) in experiment [19] was found to be 11 µM; in experiment [21] it was 0.2 µM.

Take `Cc1ccc2c(c1)/C(=C/C(N)=O)CC2`: the inhibition in vivo at 20 mg/kg in the experiment with Rattus norvegicus [22] stood at 14%. Besides, in the experiment on Mus musculus [14], the inhibition in vivo at 100 mg/kg amounted to 33%.
